In one data set the test system is Plasma. As to the kind of experiment: Metabolic stability in po dosed Sprague-Dawley rat plasma assessed as glutathione adduct formation. Type of data set: ADME, organism-based. The settings on record: in vivo. Summed up: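 Plasma samples from the full rat PK study (oral, 3 mg/kg) were analysed for metabolites, including glutathione adducts.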
Data set [1] can be described thus: Oral bioavailability in Sprague-Dawley rat at 3 mg/kg. Type of data set: ADME, organism-based. The note with it: in vivo.
Data set [2] is described as follows: AUC (0 to 6 hrs) in Sprague-Dawley rat at 10 mg/kg, po. Set-up: time < 6 hr, dose 10 mg/kg, route oral. The note with it: plasma. The class given is ADME, organism-based. The gist of the method:
(§1)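 Sprague Dawley rats received esters orally at 10 mg/kg in 0.4% methylcellulose, given as trifluoroacetate salts. Plasma levels of both the intact ester prodrug and the acid metabolite were measured. AUC was integrated over 0–6 h after dosing.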

Another data set has as its system Hepatitis C virus. As to the kind of experiment: Antiviral activity against HCV1b assessed as inhibition of viral replication. The class given is functional, organism-based, Hepacivirus hominis. The settings on record: genotype 1b. The gist of the method: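 In the cell-based HCV replicon assay, viral RNA levels were measured. EC50 is the concentration giving a 50% reduction in replicon RNA.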

The nature of data set [3]: Inhibition of HCV1b NS5B polymerase. Also noted: species or system Hepatitis C virus subtype 1b.
In data set [4] the test system is Cynomolgus monkey. As to the kind of experiment: Prodrug conversion in cynomolgus monkey assessed as AUC (0 to 24 hrs) of 4-Fluoro-6-((6-fluoro-1H-indazol-5-yl)methyl)-8-(2-oxo-1,2-dihydropyridin-3-yl)-6H-furo[2,3-e]indole-7-carboxylic acid level at 3 mg/kg, po. Type of data set: ADME, organism-based, Macaca fascicularis. Also noted: time < 24 hr, dose 3 mg/kg, route oral. The note with it: in vivo.

Data set [5] concerns Rattus norvegicus. As to the kind of experiment: Prodrug conversion in Sprague-Dawley rat assessed as AUC (0 to 24 hrs) of 4-Fluoro-6-((6-fluoro-1H-indazol-5-yl)methyl)-8-(2-oxo-1,2-dihydropyridin-3-yl)-6H-furo[2,3-e]indole-7-carboxylic acid level at 10 mg/kg, po. The class given is ADME, organism-based. The settings on record: in vivo. Set-up: time < 24 hr, dose 10 mg/kg, route oral. The gist of the method: (§2)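 Dimethylaminoethyl ester prodrugs were dosed orally to rats at 10 mg/kg in 0.4% methylcellulose.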

For data set [6], the system named is Cynomolgus monkey. As to the kind of experiment: Prodrug conversion in cynomolgus monkey assessed as AUC (0 to 24 hrs) of 6-((2-Aminoquinolin-4-yl)methyl)-4-fluoro-8-(2-oxo-1,2-dihydropyridin-3-yl)-6H-furo[2,3-e]indole-7-carboxylic acid level at 3 mg/kg, po. Set-up: time < 24 hr, dose 3 mg/kg, route oral. The note with it: in vivo. The class given is ADME, organism-based, Macaca fascicularis.

Data set [7] has as its system Rattus norvegicus. As to the kind of experiment: Prodrug conversion in Sprague-Dawley rat assessed as AUC (0 to 24 hrs) of 6-((2-Aminoquinolin-4-yl)methyl)-4-fluoro-8-(2-oxo-1,2-dihydropyridin-3-yl)-6H-furo[2,3-e]indole-7-carboxylic acid level at 10 mg/kg, po. The class given is ADME, organism-based. Also noted: time < 24 hr, dose 10 mg/kg, route oral. The settings on record: in vivo. Summed up:
as §2

The subject of data set [8] is Rattus norvegicus. Briefly: Prodrug conversion in Sprague-Dawley rat assessed as AUC (0 to 6 hrs) of 6-((6-Chloro-1H-benzo[d]imidazol-5-yl)methyl)-4-fluoro-8-(2-oxo-1,2-dihydropyridin-3-yl)-6H-furo[2,3-e]indole-7-carboxylic acid level at 10 mg/kg, po. The class given is ADME, organism-based. Set-up: time < 6 hr, dose 10 mg/kg, route oral. The note with it: in vivo. The gist of the method: as §1

The subject of data set [9] is Rattus norvegicus. As to the kind of experiment: Prodrug conversion in Sprague-Dawley rat assessed as AUC (0 to 6 hrs) of parent compound level at 10 mg/kg, po. Type of data set: ADME, organism-based. Also noted: time < 6 hr, dose 10 mg/kg, route oral. The settings on record: in vivo. Summed up: as §1
The subject of data set [10] is Cynomolgus monkey. Briefly: Prodrug conversion in cynomolgus monkey assessed as AUC (0 to 24 hrs) of 4-Fluoro-6-((6-fluoro-1H-benzo[d]imidazol-5-yl)methyl)-8-(2-oxo-1,2-dihydropyridin-3-yl)-6H-furo[2,3-e]indole-7-carboxylic acid level at 3 mg/kg, po. The class given is ADME, organism-based, Macaca fascicularis. Also noted: time < 24 hr, dose 3 mg/kg, route oral. The settings on record: in vivo.

The subject of data set [11] is Rattus norvegicus. As to the kind of experiment: Prodrug conversion in Sprague-Dawley rat assessed as AUC (0 to 24 hrs) of 4-Fluoro-6-((6-fluoro-1H-benzo[d]imidazol-5-yl)methyl)-8-(2-oxo-1,2-dihydropyridin-3-yl)-6H-furo[2,3-e]indole-7-carboxylic acid level at 10 mg/kg, po. The class given is ADME, organism-based. Set-up: time < 24 hr, dose 10 mg/kg, route oral. The settings on record: in vivo. Summed up:
as §2

The subject of data set [12] is Cynomolgus monkey. As to the kind of experiment: Prodrug conversion in cynomolgus monkey assessed as AUC (0 to 24 hrs) of 6-((6-Chloro-1H-benzo[d]imidazol-5-yl)methyl)-4-fluoro-8-(2-oxo-1,2-dihydropyridin-3-yl)-6H-furo[2,3-e]indole-7-carboxylic acid level at 3 mg/kg, po. The note with it: in vivo. Also noted: time < 24 hr, dose 3 mg/kg, route oral. The class given is ADME, organism-based, Macaca fascicularis.

Data set [13] has as its system Rattus norvegicus. Briefly: Prodrug conversion in Sprague-Dawley rat assessed as AUC (0 to 24 hrs) of 6-((6-Chloro-1H-benzo[d]imidazol-5-yl)methyl)-4-fluoro-8-(2-oxo-1,2-dihydropyridin-3-yl)-6H-furo[2,3-e]indole-7-carboxylic acid level at 10 mg/kg, po. Type of data set: ADME, organism-based. The note with it: in vivo. Also noted: time < 24 hr, dose 10 mg/kg, route oral. Summed up:
as §2

In data set [14] the test system is Cynomolgus monkey. As to the kind of experiment: Prodrug conversion in cynomolgus monkey assessed as AUC (0 to 24 hrs) of 6-((3-Amino-6-fluoro-1H-indazol-5-yl)methyl)-4-fluoro-8-(2-oxo-1,2-dihydropyridin-3-yl)-6H-furo[2,3-e]indole-7-carboxylic acid level at 3 mg/kg, po. The class given is ADME, organism-based, Macaca fascicularis. Also noted: time < 24 hr, dose 3 mg/kg, route oral. The settings on record: in vivo.

For data set [15], the system named is Rattus norvegicus. As to the kind of experiment: Prodrug conversion in Sprague-Dawley rat assessed as AUC (0 to 24 hrs) of 6-((3-Amino-6-fluoro-1H-indazol-5-yl)methyl)-4-fluoro-8-(2-oxo-1,2-dihydropyridin-3-yl)-6H-furo[2,3-e]indole-7-carboxylic acid level at 10 mg/kg, po. Type of data set: ADME, organism-based. Set-up: time < 24 hr, dose 10 mg/kg, route oral. The note with it: in vivo. Summed up:
as §2

By bioavailability is commonly meant dose-corrected exposure relative to a reference, in per cent. One may read the AUC(0-t) as exposure summed from dosing to a finite time, without extrapolation to infinity. The EC50 is the concentration at which the effect is half-maximal. A word on the IC50: it is the concentration needed to halve the response being measured. As usually defined, the AUC is the area under the concentration-time curve, a measure of exposure.

Take `NC(=O)c1ccc(F)c(Cn2c(C(=O)O)c(-c3ccc[nH]c3=O)c3c4occc4c(F)cc32)c1`: the Stability entry in the data set on Plasma is given as “Stable”. The same compound returned a bioavailability in [1] of 1.5%. Besides, in [2], the AUC(0-t) at 6 h turned out to be 1.7 µM·h. Further, the EC50 in the data set on Hepatitis C virus was 15 nM. The same compound registered an IC50 in data set [3] of 4 nM.
For the compound `CN(C)CCOC(=O)c1c(-c2ccc[nH]c2=O)c2c3occc3c(F)cc2n1Cc1cc2cn[nH]c2cc1F.O=C(O)C(F)(F)F`, the AUC with Cynomolgus monkey [4] came to 33 µM·h; in the data set on Rattus norvegicus [5] it was 222 µM·h. The EC50 in the data set on Hepatitis C virus was 6 nM.
In the case of `CN(C)CCOC(=O)c1c(-c2ccc[nH]c2=O)c2c3occc3c(F)cc2n1Cc1cc(N)nc2ccccc12.O=C(O)C(F)(F)F`, the AUC in the data set on Cynomolgus monkey [6] was determined as 17 µM·h; in the data set with Rattus norvegicus [7], 651 µM·h. For the same compound, the half-maximal effective concentration (EC50) in the data set with Hepatitis C virus worked out at 7 nM.
`CN(C)CCCOC(=O)c1c(-c2ccc[nH]c2=O)c2c3occc3c(F)cc2n1Cc1cc2[nH]cnc2cc1Cl.O=C(O)C(F)(F)F`: the AUC turned out to be 0.7 µM·h in the data set on Rattus norvegicus [8] and 9.1 µM·h in the data set on Rattus norvegicus [9].
The corresponding values for `O=C(O)C(F)(F)F.O=C(OCCN1CCOCC1)c1c(-c2ccc[nH]c2=O)c2c3occc3c(F)cc2n1Cc1cc2[nH]cnc2cc1Cl` are 5.5 µM·h and 0.2 µM·h.
The corresponding values for `CC(CN(C)C)OC(=O)c1c(-c2ccc[nH]c2=O)c2c3occc3c(F)cc2n1Cc1cc2[nH]cnc2cc1Cl.O=C(O)C(F)(F)F` (stereo unspecified) are 32.6 µM·h and 0.8 µM·h.
In turn, `Cc1cc2[nH]ncc2cc1Cn1c(C(=O)O)c(-c2ccc[nH]c2=O)c2c3occc3c(F)cc21` displayed an AUC(0-t) at 6 h in data set [2] of 2.1 µM·h. Further, the EC50 in the data set on Hepatitis C virus is 2 nM. Besides, in [3], the IC50 was 3 nM.
Turning to `CN(C)CCOC(=O)c1c(-c2ccc[nH]c2=O)c2c3occc3c(F)cc2n1Cc1cc2[nH]cnc2cc1F.O=C(O)C(F)(F)F`, the results for the AUC in the data set with Cynomolgus monkey [10] and with Rattus norvegicus [11] were 14.6 µM·h and 159 µM·h, respectively. For the same compound, the EC50 in the data set on Hepatitis C virus turned out to be 6 nM.
Compound `O=C(O)c1c(-c2ccc[nH]c2=O)c2c3occc3c(F)cc2n1Cc1cc2cn[nH]c2cc1Cl` gave an AUC(0-t) at 6 h in data set [2] of 5.1 µM·h. For the same compound, the EC50 in the data set on Hepatitis C virus is 5 nM. This compound had an IC50 in data set [3] of 3 nM.
`O=C(O)c1c(-c2ccc[nH]c2=O)c2c3occc3c(F)cc2n1Cc1cc2[nH]cnc2cc1F` yielded an AUC(0-t) at 6 h in [2] of 7.7 µM·h. Besides, in the data set on Hepatitis C virus, the EC50 came to 7 nM. The compound further registered an IC50 in data set [3] of 3 nM.
`Nc1n[nH]c2cc(Cn3c(C(=O)O)c(-c4ccc[nH]c4=O)c4c5occc5c(F)cc43)c(F)cc12` came in with an AUC(0-t) at 6 h in data set [2] of 3.6 µM·h. For the same compound, in the data set with Hepatitis C virus, the EC50 amounted to 12 nM. This compound also gave an IC50 in data set [3] of 5 nM.
On to `O=C([O-])c1c(-c2ccc[nH]c2=O)c2c3occc3c(F)cc2n1Cc1cc2[nH]cnc2cc1Cl.[Na+]`, for which the AUC in the data set on Rattus norvegicus [8] stood at 2.1 µM·h.
Take `CN(C)CCOC(=O)c1c(-c2ccc[nH]c2=O)c2c3occc3c(F)cc2n1Cc1cc2[nH]cnc2cc1Cl.O=C(O)C(F)(F)F`: the AUC with Cynomolgus monkey [12] is 14 µM·h; in the data set on Rattus norvegicus [13], 208 µM·h; in the data set on Rattus norvegicus [8], 32.5 µM·h; in the data set on Rattus norvegicus [9], 0.5 µM·h. In the data set with Hepatitis C virus, the EC50 was 13 nM.
On to `CN(C)CCOC(=O)c1c(-c2ccc[nH]c2=O)c2c3occc3c(F)cc2n1Cc1cc2c(N)n[nH]c2cc1F.O=C(O)C(F)(F)F`, for which the AUC was 4.2 µM·h in the data set with Cynomolgus monkey [14] and 118 µM·h with Rattus norvegicus [15]. Moreover, the EC50 in the data set on Hepatitis C virus was found to be 4 nM.

The values above are taken from ChEMBL document CHEMBL3098025, “Optimization of potency and pharmacokinetics of tricyclic indole derived inhibitors of HCV NS5B polymerase. Identification of ester prodrugs with improved oral pharmacokinetics” (Bioorg Med Chem, 2014).
